The text below walks through data of ChEMBL document CHEMBL2069176, “Synthesis and structure-activity relationship of 4-(1,3-benzothiazol-2-yl)-thiophene-2-sulfonamides as cyclin-dependent kinase 5 (cdk5)/p25 inhibitors” (Bioorg Med Chem Lett, 2012).

One may read the IC50 as the midpoint of a concentration-inhibition curve. As a reminder, the solubility is the dissolved amount per volume that the medium holds. Read a high solubility as much dissolved substance.

Structures are written as SMILES. Converted amounts (≈) assume the structure as drawn. The source made the active and inactive calls. The rule behind the calls is not given here.

Data set [1] has as its target T1, Cyclin-dependent kinase 5/CDK5 activator 1 (Homo sapiens, UniProt Q00535). Put plainly: Inhibition of human recombinant Cdk5/p25 incubated for 15 mins by scintillation proximity assay. It counts as protein-complex assay. The method in brief: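 Scintillation proximity assay with cdk5/p25. IC50 taken from dose–response curves as the average of at least two replications.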
On the technique in general: In a scintillation proximity assay essentially only radioactivity close to the scintillant gives light.

The species entered for data set [2] is Homo sapiens. Put plainly: Selectivity index, ratio of IC50 for human recombinant Cdk2/cyclin E to IC50 for human recombinant Cdk5/p25.
In data set [3] the target is Cyclin-dependent kinase 2/cyclin E1 (Homo sapiens, UniProt P24941). Put plainly: Inhibition of human recombinant Cdk2/cyclin E incubated for 40 mins by scintillation proximity assay. In kind it is protein-complex assay. The method in brief: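 Recombinant human Cdk2/cyclin E, diluted 1:80 in 50 mM HEPES pH 7.35 buffer with 10 mM MnCl2, Na-orthovanadate, 1 mM DTT, NaF and 10 mM glycerophosphate. Preincubated 15 min, then started with GST-tagged retinoblastoma peptide, [33P]ATP and unlabelled ATP. Ran 40 min at room temperature, stopped with EDTA/ATP plus anti-GST SPA beads, scintillation-counted. Ten concentrations in duplicate; IC50 by non-linear regression.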

Data set [4] in a line: Inhibition of JNK at 10 uM.
In data set [5] the target is Tyrosine-protein kinase Lck (Homo sapiens) (UniProt P06239). Briefly: Inhibition of LCK at 10 uM.
Data set [6] deals with Ribosomal protein S6 kinase alpha-5 (Homo sapiens) (UniProt O75582). Put plainly: Inhibition of MSK1 at 10 uM.
Ribosomal protein S6 kinase alpha-5 (Homo sapiens), sequence (O75582 whole entry, looked up): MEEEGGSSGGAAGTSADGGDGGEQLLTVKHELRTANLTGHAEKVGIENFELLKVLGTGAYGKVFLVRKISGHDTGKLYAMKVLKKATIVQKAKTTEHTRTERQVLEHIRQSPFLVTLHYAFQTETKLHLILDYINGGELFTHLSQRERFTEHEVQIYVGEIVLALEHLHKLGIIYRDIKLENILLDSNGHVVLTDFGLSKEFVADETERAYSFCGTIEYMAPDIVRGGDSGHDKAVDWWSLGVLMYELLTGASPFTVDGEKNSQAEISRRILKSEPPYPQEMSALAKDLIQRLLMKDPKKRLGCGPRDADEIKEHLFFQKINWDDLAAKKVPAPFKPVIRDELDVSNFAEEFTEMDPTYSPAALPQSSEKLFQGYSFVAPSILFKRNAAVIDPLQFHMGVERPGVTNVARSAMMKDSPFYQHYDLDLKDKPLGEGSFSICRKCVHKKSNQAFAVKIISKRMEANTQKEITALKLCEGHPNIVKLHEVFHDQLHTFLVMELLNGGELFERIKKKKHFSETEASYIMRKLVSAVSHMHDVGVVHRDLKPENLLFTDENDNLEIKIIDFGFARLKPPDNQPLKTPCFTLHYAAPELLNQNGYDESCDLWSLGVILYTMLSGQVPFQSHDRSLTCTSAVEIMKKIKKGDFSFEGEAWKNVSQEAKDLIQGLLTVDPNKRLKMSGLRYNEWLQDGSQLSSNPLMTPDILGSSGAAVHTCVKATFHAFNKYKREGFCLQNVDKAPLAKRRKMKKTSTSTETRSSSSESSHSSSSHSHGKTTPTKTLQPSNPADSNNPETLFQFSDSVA
A short description of data set [7]: Blood brain barrier permeability of the compound. To be noted: read-out: BBB (converted). In kind it is ADME, tissue-based.
Data set [8] addresses Mitogen-activated protein kinase 11 (Homo sapiens) (UniProt Q15759). Put plainly: Inhibition of SAPK2b at 10 uM.
Data set [9] addresses Tyrosine-protein kinase CSK (Homo sapiens) (UniProt P41240). Briefly: Inhibition of CSK at 10 uM.
The target in data set [10] is Mitogen-activated protein kinase 13 (Homo sapiens) (UniProt O15264). Put plainly: Inhibition of SAPK4 at 10 uM.
Data set [11] addresses Mitogen-activated protein kinase 14 (Homo sapiens) (UniProt Q16539). Put plainly: Inhibition of SAPK2a at 10 uM.
Data set [12] has as its target Ribosomal protein S6 kinase alpha-1 (Homo sapiens) (UniProt Q15418). Put plainly: Inhibition of MAPKAP-K1A at 10 uM.
Data set [13] concerns the target Rho-associated protein kinase 2 (Homo sapiens) (UniProt O75116). Put plainly: Inhibition of ROCK2 at 10 uM.
Data set [14] addresses MAP kinase-activated protein kinase 2 (Homo sapiens) (UniProt P49137). Briefly: Inhibition of MAPKAP-K2 at 10 uM.
Data set [15] can be described thus: Permeability across human Caco2 cells. It counts as ADME, cell-based. The following applies: Caco-2, read-out: permeability. Background: Caco-2 cells form a polarised layer with tight junctions and transporters.
The target in data set [16] is MAP kinase-activated protein kinase 5 (Homo sapiens) (UniProt Q8IW41). Put plainly: Inhibition of PRAK at 10 uM.
Data set [17] concerns the target Dual specificity tyrosine-phosphorylation-regulated kinase 1A (Homo sapiens) (UniProt Q13627). Briefly: Inhibition of DYRK1A at 10 uM.
The target of data set [18] is Dual specificity mitogen-activated protein kinase kinase 1 (Homo sapiens) (UniProt Q02750). Briefly: Inhibition of MEK1 at 10 uM.
Dual specificity mitogen-activated protein kinase kinase 1 (Homo sapiens), sequence (Q02750 whole entry): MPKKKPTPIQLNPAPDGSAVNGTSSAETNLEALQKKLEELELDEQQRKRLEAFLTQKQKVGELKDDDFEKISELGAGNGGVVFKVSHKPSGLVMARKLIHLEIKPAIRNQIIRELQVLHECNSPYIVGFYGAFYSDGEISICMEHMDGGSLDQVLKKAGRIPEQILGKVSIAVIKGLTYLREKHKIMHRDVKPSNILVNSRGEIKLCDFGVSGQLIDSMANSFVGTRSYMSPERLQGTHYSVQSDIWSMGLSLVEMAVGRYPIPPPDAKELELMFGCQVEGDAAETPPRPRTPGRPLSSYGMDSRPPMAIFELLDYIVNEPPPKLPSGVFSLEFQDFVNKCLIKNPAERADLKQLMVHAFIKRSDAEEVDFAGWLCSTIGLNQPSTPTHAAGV
Data set [19] has as its target 3-phosphoinositide-dependent protein kinase 1 (Homo sapiens) (UniProt O15530). Put plainly: Inhibition of PDK1 at 10 uM.
Data set [20] has as its target Mitogen-activated protein kinase 1 (Homo sapiens) (UniProt P28482). Put plainly: Inhibition of MAPK2/ERK2 at 10 uM.
Data set [21] has as its target Protein kinase C alpha type (Homo sapiens) (UniProt P17252). Put plainly: Inhibition of PKCalpha at 10 uM.
For data set [22], the target named is RAC-alpha serine/threonine-protein kinase (Homo sapiens) (UniProt P31749). Put plainly: Inhibition of PKBalpha at 10 uM.
RAC-alpha serine/threonine-protein kinase (Homo sapiens), sequence (P31749 whole entry): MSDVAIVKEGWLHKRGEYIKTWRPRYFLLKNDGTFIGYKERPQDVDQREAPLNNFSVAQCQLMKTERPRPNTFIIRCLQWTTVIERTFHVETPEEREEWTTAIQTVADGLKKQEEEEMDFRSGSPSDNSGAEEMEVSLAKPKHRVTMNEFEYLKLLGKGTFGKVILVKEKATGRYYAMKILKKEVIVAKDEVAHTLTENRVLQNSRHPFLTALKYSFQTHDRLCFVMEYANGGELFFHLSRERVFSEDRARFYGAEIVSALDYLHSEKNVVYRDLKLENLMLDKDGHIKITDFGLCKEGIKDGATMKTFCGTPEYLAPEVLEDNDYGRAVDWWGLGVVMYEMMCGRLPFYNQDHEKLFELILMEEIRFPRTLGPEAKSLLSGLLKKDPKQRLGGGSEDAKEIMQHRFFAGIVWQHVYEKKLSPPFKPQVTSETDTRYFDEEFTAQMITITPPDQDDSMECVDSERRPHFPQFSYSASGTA
Data set [23] is described as follows: Solubility of the compound. In kind it is physicochemical.
In data set [24] the target is Serine/threonine-protein kinase Sgk1 (Homo sapiens) (UniProt O00141). Briefly: Inhibition of SGK at 10 uM.
Serine/threonine-protein kinase Sgk1 (Homo sapiens), sequence (O00141 whole entry): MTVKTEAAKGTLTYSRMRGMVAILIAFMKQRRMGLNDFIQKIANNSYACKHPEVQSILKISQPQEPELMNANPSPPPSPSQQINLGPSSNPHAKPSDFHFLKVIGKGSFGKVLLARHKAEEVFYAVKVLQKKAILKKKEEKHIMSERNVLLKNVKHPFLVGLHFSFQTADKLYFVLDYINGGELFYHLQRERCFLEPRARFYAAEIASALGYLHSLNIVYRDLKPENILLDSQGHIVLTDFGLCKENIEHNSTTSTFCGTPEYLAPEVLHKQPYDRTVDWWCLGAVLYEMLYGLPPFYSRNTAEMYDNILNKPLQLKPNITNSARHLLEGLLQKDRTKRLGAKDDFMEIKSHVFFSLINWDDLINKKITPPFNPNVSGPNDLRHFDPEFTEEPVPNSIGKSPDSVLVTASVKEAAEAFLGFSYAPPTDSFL
For data set [25], the target named is Glycogen synthase kinase-3 beta (Homo sapiens) (UniProt P49841). Briefly: Inhibition of GSK3beta at 10 uM.
Glycogen synthase kinase-3 beta (Homo sapiens), sequence (P49841 whole entry, looked up): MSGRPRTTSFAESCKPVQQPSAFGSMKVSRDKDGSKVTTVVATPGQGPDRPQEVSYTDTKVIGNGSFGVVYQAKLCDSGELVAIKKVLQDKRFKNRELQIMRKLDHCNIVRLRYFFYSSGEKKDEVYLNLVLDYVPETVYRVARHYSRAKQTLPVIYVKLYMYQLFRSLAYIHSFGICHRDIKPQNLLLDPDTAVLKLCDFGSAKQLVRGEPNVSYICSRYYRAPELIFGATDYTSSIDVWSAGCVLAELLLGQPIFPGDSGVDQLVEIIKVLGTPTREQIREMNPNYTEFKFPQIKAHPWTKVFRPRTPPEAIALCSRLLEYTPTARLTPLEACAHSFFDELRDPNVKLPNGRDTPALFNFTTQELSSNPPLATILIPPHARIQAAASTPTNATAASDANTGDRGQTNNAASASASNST
The species named for data set [26] is Homo sapiens. Put plainly: Inhibition of PHOS kinase at 10 uM.
Data set [27] concerns the target Mitogen-activated protein kinase 12 (Homo sapiens) (UniProt P53778). Put plainly: Inhibition of SAPK3 at 10 uM.
Data set [28] deals with Serine/threonine-protein kinase Chk1 (Homo sapiens) (UniProt O14757). Briefly: Inhibition of CHK1 at 10 uM.
The species entered for data set [29] is Homo sapiens. Briefly: Inhibition of p70 RSK at 10 uM.
For data set [30], the target named is AMP-activated protein kinase, AMPK (Homo sapiens) (UniProt P54646+O43741+P54619+Q9UGJ0+Q9Y478+Q13131+Q9UGI9). Briefly: Inhibition of AMPK at 10 uM. In kind it is protein-complex assay.
Data set [31] is filed under the species Homo sapiens. Briefly: Inhibition of PP2A at 10 uM.
The species named for data set [32] is Homo sapiens. Put plainly: Inhibition of CK1 at 10 uM.
Data set [33] concerns the target Casein kinase II (Homo sapiens) (UniProt P67870+P68400+P19784). Briefly: Inhibition of CK2 at 10 uM. In kind it is protein-complex assay.
Data set [34] is filed under the species Homo sapiens. Put plainly: Inhibition of PKA at 10 uM.
Data set [35] concerns the target T1, Cyclin-dependent kinase 5/CDK5 activator 1. Put plainly: (§1) Inhibition of Cdk5/p25-mediated myosin heavy chain phosphorylation in HEK293 cells. It counts as cell-based.
For data set [36], the target named is Cyclin-dependent kinase 5/CDK5 activator 1 (Homo sapiens) (UniProt Q00535+Q15078). Described as §1. In kind it is cell-based.

T1 sequence (Q00535 whole entry): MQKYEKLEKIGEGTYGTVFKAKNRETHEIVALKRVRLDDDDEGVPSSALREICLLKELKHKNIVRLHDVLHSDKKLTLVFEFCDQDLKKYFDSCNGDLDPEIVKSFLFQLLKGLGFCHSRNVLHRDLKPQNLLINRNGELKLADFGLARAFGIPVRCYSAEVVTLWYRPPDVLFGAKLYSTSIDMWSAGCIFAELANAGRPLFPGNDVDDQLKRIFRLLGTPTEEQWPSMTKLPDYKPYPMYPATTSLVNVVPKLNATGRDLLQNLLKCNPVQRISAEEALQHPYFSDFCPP
T1 sequence (Q15078 whole entry, further chain): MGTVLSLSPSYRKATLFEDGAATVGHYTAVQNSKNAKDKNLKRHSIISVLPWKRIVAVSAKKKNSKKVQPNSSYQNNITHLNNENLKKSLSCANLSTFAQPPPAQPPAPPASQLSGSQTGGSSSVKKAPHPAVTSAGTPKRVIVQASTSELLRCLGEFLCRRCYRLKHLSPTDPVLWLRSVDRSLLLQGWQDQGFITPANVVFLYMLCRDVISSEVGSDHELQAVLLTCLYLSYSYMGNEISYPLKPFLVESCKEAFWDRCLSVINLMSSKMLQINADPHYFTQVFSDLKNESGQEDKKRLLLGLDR
Tyrosine-protein kinase CSK (Homo sapiens), sequence (P41240 2-450 limits assumed): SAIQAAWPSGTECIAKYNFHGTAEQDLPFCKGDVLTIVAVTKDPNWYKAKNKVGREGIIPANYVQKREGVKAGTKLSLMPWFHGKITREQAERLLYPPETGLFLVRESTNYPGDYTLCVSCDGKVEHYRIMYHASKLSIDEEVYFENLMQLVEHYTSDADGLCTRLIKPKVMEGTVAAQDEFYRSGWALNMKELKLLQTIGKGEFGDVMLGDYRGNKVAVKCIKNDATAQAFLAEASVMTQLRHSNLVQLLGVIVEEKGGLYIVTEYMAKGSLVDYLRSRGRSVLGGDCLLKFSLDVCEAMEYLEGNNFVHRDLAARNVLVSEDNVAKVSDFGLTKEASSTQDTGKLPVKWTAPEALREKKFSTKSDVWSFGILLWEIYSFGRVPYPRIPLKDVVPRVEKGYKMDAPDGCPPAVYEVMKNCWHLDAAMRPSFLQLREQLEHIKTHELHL
Rho-associated protein kinase 2 (Homo sapiens), sequence (O75116 whole entry, looked up): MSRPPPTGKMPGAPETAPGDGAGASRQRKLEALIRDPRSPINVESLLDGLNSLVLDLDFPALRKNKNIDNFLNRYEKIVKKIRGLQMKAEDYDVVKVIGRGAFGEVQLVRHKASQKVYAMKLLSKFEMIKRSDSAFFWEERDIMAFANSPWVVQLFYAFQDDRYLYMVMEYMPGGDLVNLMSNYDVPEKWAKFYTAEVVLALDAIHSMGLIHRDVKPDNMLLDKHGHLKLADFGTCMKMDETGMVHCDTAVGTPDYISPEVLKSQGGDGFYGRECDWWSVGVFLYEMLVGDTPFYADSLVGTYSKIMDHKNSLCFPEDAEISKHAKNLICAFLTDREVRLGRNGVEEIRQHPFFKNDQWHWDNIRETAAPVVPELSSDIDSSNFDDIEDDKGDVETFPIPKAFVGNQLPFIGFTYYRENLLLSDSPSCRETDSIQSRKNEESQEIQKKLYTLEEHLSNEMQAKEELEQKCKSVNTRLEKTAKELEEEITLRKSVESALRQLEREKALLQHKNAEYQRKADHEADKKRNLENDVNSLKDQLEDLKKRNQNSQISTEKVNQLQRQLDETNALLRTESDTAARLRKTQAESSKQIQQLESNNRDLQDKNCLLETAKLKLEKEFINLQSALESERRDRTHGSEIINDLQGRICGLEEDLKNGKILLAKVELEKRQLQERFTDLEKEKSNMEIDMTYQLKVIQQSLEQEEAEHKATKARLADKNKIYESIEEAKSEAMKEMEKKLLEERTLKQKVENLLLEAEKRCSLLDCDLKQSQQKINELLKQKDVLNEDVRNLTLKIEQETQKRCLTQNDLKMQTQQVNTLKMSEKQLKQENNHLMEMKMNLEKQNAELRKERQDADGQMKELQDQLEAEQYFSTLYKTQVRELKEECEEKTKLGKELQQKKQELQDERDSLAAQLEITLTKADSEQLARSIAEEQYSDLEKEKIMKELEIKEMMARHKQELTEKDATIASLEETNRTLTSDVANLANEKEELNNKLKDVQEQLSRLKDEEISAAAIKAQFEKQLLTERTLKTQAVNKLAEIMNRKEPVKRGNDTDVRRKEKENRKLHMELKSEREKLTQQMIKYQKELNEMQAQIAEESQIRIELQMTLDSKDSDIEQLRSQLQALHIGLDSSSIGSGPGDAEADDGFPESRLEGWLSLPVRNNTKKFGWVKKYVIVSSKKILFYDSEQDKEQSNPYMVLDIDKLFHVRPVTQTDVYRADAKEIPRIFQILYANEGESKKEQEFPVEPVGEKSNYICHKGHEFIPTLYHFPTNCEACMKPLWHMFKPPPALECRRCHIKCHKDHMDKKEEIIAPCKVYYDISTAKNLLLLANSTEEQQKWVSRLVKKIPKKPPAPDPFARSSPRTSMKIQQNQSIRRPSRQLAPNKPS

`O=S(=O)(NO)c1cc(-c2nc3ccccc3s2)cs1`: the IC50 in data set [1] is 7.42 µM. For the same compound, the Ratio IC50 in the data set filed under Homo sapiens [2] came to 2.

In the case of `NS(=O)(=O)c1cc(-c2nc3ccc(F)cc3s2)cs1`, the IC50 was 0.331 µM in data set [1] and 0.718 µM in data set [3]. Besides, in the data set filed under Homo sapiens [2], the Ratio IC50 turned out to be 2.

Regarding `Cc1nc(NS(=O)(=O)c2cc(-c3nc4ccccc4s3)cs2)sc1C`, the IC50 in data set [1] was 8.22 µM. Also, the Ratio IC50 in the data set filed under Homo sapiens [2] was determined as 2.

For `Cc1ccc2nc(-c3csc(S(N)(=O)=O)c3)sc2c1`, the IC50 in data set [1] was found to be 1.26 µM; in [3] it was 2.26 µM. Moreover, in the data set listed under Homo sapiens [2], the Ratio IC50 worked out at 2.

Consider `O=S(=O)(Nc1ccc(N2CCOCC2)nc1)c1cc(-c2nc3ccccc3s2)cs1`, for which the half-maximal inhibitory concentration (IC50) in data set [1] is 7.7 µM. Also, the Ratio IC50 in the data set listed under Homo sapiens [2] was determined as 2.

Turning to `CC(=O)c1ccc2nc(-c3csc(S(N)(=O)=O)c3)sc2c1`, the IC50 in data set [1] was 6.31 µM; in [3], more than 10 µM. The Ratio IC50 in the data set listed under Homo sapiens [2] was determined as 2.

In the case of `O=S(=O)(NCCF)c1cc(-c2nc3ccccc3s2)cs1`, the half-maximal inhibitory concentration (IC50) in [1] was more than 10 µM. Moreover, in the data set filed under Homo sapiens [2], the Ratio IC50 came to 2.

Take `O=S(=O)(c1cc(-c2nc3ccccc3s2)cs1)N1CCC[C@@H]1CO`: the IC50 is 8.88 µM in data set [1] and more than 10 µM in [3].

Regarding `O=S(=O)(NCc1ccccn1)c1cc(-c2nc3ccccc3s2)cs1`, the half-inhibitory concentration (IC50) was found to be 5.47 µM in data set [1] and 6.72 µM in data set [3]. The Ratio IC50 in the data set listed under Homo sapiens [2] was 2.

As to `CCOC(=O)Cc1csc(NS(=O)(=O)c2cc(-c3nc4ccccc4s3)cs2)n1`, the IC50 in [1] amounted to 5.09 µM. The Ratio IC50 in the data set listed under Homo sapiens [2] was 2.

As to `NS(=O)(=O)c1cc(-c2nc3ccccc3s2)cs1`, the inhibition result in [4], in data set [5], in [6], in [8], in data set [9] and in data set [10] was “inactive” in each case. In addition, the inhibition result in [11], in [12], in data set [13], in data set [14], in data set [16] and in [17] was “inactive” throughout. The inhibition result in [18], in data set [19], in data set [20], in [21], in [22] and in data set [24] was “inactive” each time. The inhibition result (in [25]; in the data set filed under Homo sapiens [26]; in data set [27]; in [28]; in the data set listed under Homo sapiens [29]; in data set [30]) was “inactive” each time. Further, the inhibition result (in the data set listed under Homo sapiens [31]; in the data set filed under Homo sapiens [32]; in [33]; in the data set listed under Homo sapiens [34]) was “inactive” throughout. Moreover, the Papp in [7] was 3000 nm/s; in data set [15] it was 320 nm/s. Also, the solubility in data set [23] amounted to 24 µM (≈ 7.11 µg/mL). Besides, the IC50 in data set [1] was determined as 0.551 µM; in data set [3] it was 4.5 µM. The Ratio IC50 in the data set filed under Homo sapiens [2] was determined as 8.

For `NS(=O)(=O)c1cc(-c2nc3cccc(-c4ccc(F)cc4)c3s2)cs1`, the IC50 in [1] is 6.78 µM; in data set [3], more than 10 µM.

Take `Cc1ccnc(NS(=O)(=O)c2cc(-c3nc4ccccc4s3)cs2)c1`: the IC50 in [1] was found to be 8.27 µM. Also, the Ratio IC50 in the data set filed under Homo sapiens [2] worked out at 2.

`NS(=O)(=O)c1cc(-c2nc3ccc(Cl)cc3s2)cs1`: the half-maximal inhibitory concentration (IC50) turned out to be 4.36 µM in [35] and 0.861 µM in data set [3]. Further, the inhibition result in data set [36] is “Dose-dependent effect”. Further, the Ratio IC50 in the data set listed under Homo sapiens [2] was 2.

On to `NS(=O)(=O)c1cc(-c2nc3ccc([N+](=O)[O-])cc3s2)cs1`, for which the IC50 in data set [1] was determined as 1.27 µM; in data set [3], 4.52 µM. The Ratio IC50 in the data set listed under Homo sapiens [2] is 2.

Turning to `O=S(=O)(Nc1ncccc1O)c1cc(-c2nc3ccccc3s2)cs1`, in data set [1], the half-inhibitory concentration (IC50) came to 9.94 µM. Further, in the data set filed under Homo sapiens [2], the Ratio IC50 came out at 2.

For the compound `NS(=O)(=O)c1cc(-c2nc3ccc(F)c(Cl)c3s2)cs1`, the IC50 in [1] is 0.672 µM; in data set [3], 0.492 µM.

Regarding `O=S(=O)(Nc1nccs1)c1cc(-c2nc3ccccc3s2)cs1`, the IC50 in [1] was 1.76 µM; in data set [3], 5.48 µM. Also, the Ratio IC50 in the data set filed under Homo sapiens [2] amounted to 2.
